# Assay outcomes (PubChem)
# Shown are actives, neighbours in structure and some others; about 2.1% of the full set was active somewhere.
# Runt-SMMHC FRET = Runt domain-CBFb-SMMHC interaction inhibition | Cerulean-Runt/Venus-CBFb-SMMHC FRET ratio 530/480, 1 h | inhibition, % at 20 µM | 220,000 compounds, 0.74% hits | AID 1434;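 active means mean inhibition across duplicate retests at 20 µM reaching about 50%, limit read from the data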;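 further: 0% = DMSO wells and 100% = wells with excess untagged CBFb-SMMHC; inhibitors lower the FRET ratio by blocking Runt binding to CBFb-SMMHC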
# p97 ATPase inh = inhibitors of human p97 ATPase. 220,000 compounds, 0.42% hits. inhibition, % at 8 µM. recombinant p97 ATPase, Kinase-Glo ATP luminescence, 3 h. P55072; in the data active means inhibition above about 15%;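 further: 0% = DMSO vehicle and 100% = wells lacking enzyme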
# Target sequence (P55072 whole entry, looked up): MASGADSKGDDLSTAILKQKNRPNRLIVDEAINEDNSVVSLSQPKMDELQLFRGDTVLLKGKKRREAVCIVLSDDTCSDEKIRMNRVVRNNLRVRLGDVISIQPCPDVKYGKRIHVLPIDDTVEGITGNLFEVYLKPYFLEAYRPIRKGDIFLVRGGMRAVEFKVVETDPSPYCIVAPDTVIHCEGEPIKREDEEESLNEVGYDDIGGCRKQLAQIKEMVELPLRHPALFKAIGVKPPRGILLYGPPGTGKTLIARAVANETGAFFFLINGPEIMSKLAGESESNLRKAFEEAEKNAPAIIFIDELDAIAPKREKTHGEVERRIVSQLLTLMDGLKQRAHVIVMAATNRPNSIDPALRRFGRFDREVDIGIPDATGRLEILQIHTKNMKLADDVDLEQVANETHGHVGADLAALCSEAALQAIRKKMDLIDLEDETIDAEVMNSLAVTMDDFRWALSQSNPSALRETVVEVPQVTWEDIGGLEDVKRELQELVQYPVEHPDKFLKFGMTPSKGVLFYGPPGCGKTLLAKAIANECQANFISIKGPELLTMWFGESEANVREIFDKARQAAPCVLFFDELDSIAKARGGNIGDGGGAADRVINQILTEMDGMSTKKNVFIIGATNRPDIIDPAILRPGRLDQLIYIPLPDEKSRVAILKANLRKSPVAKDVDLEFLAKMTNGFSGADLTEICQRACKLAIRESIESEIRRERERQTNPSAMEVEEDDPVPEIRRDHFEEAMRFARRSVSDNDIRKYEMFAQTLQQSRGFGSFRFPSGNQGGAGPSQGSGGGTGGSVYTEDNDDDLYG
# Tb hexokinase = T. brucei hexokinase 1 inhibition; recombinant TbHK1, G6PDH-coupled NADH A340; inhibition, % at 10 µM; 220,000 compounds, 0.11% hits; AID 1430;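 active means inhibition of 50% or more in the single-dose primary screen; inactive means inhibition below 50%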
# Hck-Nef inh = human Hck-Nef kinase inhibition | Recombinant Hck-YEEI plus Nef, Z-Lyte FRET kinase assay | inhibition, % at 20 µM | 220,000 compounds, 0.68% hits | AID 463187;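 active means Hck-Nef kinase inhibition above about 50%, limit read from the data; inactive means inhibition below that limit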;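 further: 0% = DMSO with Hck plus Nef and 100% = Hck alone without Nef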
# RanGTP-Impb inh = disruptors of Ran-importin-beta complex formation – biochemical, FRET, CFP-Ran, YFP-importin-beta, homogeneous, primary screen. cell-free CFP-Ran/YFP-importin-beta FRET ratio. inhibition, % (concentration not given with the values). 300,000 compounds, 1.1% hits;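 active means more than half of the replicate wells show a fall in the fluorescence ratio signal beyond about 16%, limit read from the data, passing the limit was not always enough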;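 further: 0% = DMSO wells and 100% = Ran loaded with GDP instead of GTP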
# Runt-CBFb FRET = inhibitors of human RUNX1 Runt domain binding to CBFb; Q01196+Q13951; Cerulean-Runt/Venus-CBFb FRET ratio 530/480, 1 h; inhibition, % at 20 µM; 220,000 compounds, 0.46% hits; AID 1496;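 active means inhibition over about 50% at 20 µM in the single-dose screen, limit read from the data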;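 further: 0% = DMSO wells and 100% = excess unlabeled CBFb competitor control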
#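 test system = Cerulean-tagged RUNX1 Runt domain (FRET donor) fusion protein | reagent = Venus-CBFb binding partner, 100 nM | incubation = protein complex preformed 1 h, compound exposure 1 h, room temperature, dark | detection = FRET fluorescence | read-out basis = loss of energy transfer signal | controls = 5 µM unlabeled CBFb as full-inhibition high control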
# YIC counter = counter-screen: alters YIC FRET probe signal | shares compounds with RanGTP-Impb inh | Purified YIC probe, intramolecular FRET ratio YFP/CFP | IC50, µM | 1,000 compounds, 40% hits | AID 435026;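 active means fitted half-maximal inhibitory concentration no more than tenfold above the top dose tested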
# An asterisk follows results filed as active; ? = inconclusive; nt = no result given.
SMILES,Runt-SMMHC FRET,p97 ATPase inh,Tb hexokinase,Hck-Nef inh,RanGTP-Impb inh,Runt-CBFb FRET,YIC counter
O=C(NCCNC(=O)c1ccccn1)c1ccc(-c2ccccc2)cc1,nt,nt,nt,nt,0,nt,nt
COc1ccc(CCNC(=O)c2cc3c(=O)n4cccc(C)c4nc3n(CCCN3CCOCC3)c2=N)cc1,nt,nt,nt,nt,39*,nt,4.4*
Cc1cccc(C(=O)Nc2sc(C)c(-c3ccccc3)c2C#N)c1,4,2,-2,-19,39*,3,>50
N#C/C(C(N)=O)=C1/CCCN1Cc1ccccc1,nt,nt,nt,nt,-4,nt,nt
Clc1ccc(/C=C\c2nccc3c2[nH]c2ccccc23)cc1,60,2,-1,34,28*,22,8.6*
N#CC1=C(N)Oc2cc3c(cc2C1c1ccc(Cl)cc1)OCO3 (configuration not stated),3,0,8,5,29*,0,>50
COC(=O)c1sc2nc(C)cc(C)c2c1N,4,2,-12,17,2,1,nt
CCCn1nc(NC(=O)CC(C)C)c2cc3cccc(C)c3nc21,nt,nt,nt,nt,20*,nt,32*
COc1cc2c(cc1NC(=S)Nc1cccc3ccccc13)oc1ccccc12,3,8,-21,1,18*,8,>50
COC(=O)Cn1c(=O)c2c(nc3n2CCCN3CCc2ccccc2)n(C)c1=O,nt,nt,nt,nt,25*,nt,>50
COc1ccc(C2C=C(C)Nc3ncnn32)cc1 (configuration not stated),nt,nt,nt,nt,0,nt,nt
CCCCn1c(N)c(N(CCC(C)C)C(=O)C2=NN(c3cc(C)ccc3C)C(=O)CC2)c(=O)[nH]c1=O,nt,nt,nt,nt,6,nt,nt
COCc1cc(C(C)=O)ccc1OCC(=O)Nc1ccc(NC(C)=O)cc1,-7,6,-1,5,-3,-3,nt
Cc1ccc(N/C=C2/Sc3ccccc3NC2=O)cc1,-8,-2,-10,-3,-2,36,nt
CCCCn1c(N)c(N(CCOC)C(=O)CN2c3ccccc3CC2C)c(=O)[nH]c1=O (configuration not stated),31,-3,6,17,38*,33,>50
CC(NC(=S)Nc1c(Br)cccc1OC(F)F)C(C)(C)C (configuration not stated),2,0,33,6,-4,-5,nt
N#C/C(=C(/O)CSc1ccccn1)c1nc2ccccc2s1,-1,-3,2,13,21*,7,>50
N#CC1=C(N)Oc2cc(N)ccc2C1c1cc(Br)cs1 (configuration not stated),nt,nt,nt,nt,-9,nt,nt
Cc1cc(CN2CCCC(CO)(Cc3cccc(Cl)c3)C2)n[nH]1 (configuration not stated),0,3,-9,2,0,0,nt
CC(C)N1CCc2c(sc(NC(=O)c3nc4ccccc4s3)c2C(N)=O)C1,33,11,-2,24,0,9,nt
COc1cccc2cc(-c3nnc(-c4ccccc4)o3)c(=O)oc12,nt,-2,-12,27,?,nt,nt
Cc1cccn2c(=O)c(/C=C(\C#N)C(=O)NC3CCS(=O)(=O)C3)c(Oc3ccc(F)cc3)nc12 (configuration not stated),nt,nt,nt,nt,37*,nt,18*
Cc1ccc2cc(CN(CC3CCCO3)C(=S)Nc3ccccc3)c(=O)[nH]c2c1C (configuration not stated),1,2,-20,1,18*,0,>50
Fc1ccc(Br)cc1C1C=C(c2ccc(Br)s2)Nc2ncnn21 (configuration not stated),-38,5,-8,0,-67,3,nt
O=C(CSCC(=O)NC1CC1)Nc1ccccc1,-1,9,1,1,40*,-1,>50
SMILES,Runt-SMMHC FRET,p97 ATPase inh,Tb hexokinase,Hck-Nef inh,RanGTP-Impb inh,Runt-CBFb FRET,YIC counter
COC(=O)c1c(NC(=O)C2CCCCC2)sc2c1CC(C)(C)NC2(C)C,nt,nt,nt,nt,1,nt,nt
Cc1cc(=O)n2c3ccccc3n(C)c2n1,nt,nt,nt,nt,4,nt,nt
CC(=O)c1cccc(NS(=O)(=O)c2ccc(-c3cc(C)no3)s2)c1,nt,nt,nt,nt,5,nt,nt
Cc1ccc(Cn2ccc(NC(=O)c3cc4nc(-c5ccco5)cc(C(F)(F)F)n4n3)n2)cc1,-21,1,-13,2,4,nt,nt
CCn1c(=S)[nH]c2scc(-c3cccs3)c2c1=O,5,-4,-2,15,?,6,nt
N#Cc1ccc(/C=C(\C(=O)C(=O)O)c2ccc3ccccc3n2)cc1,64*,-4,-27,32,20*,30,12*
COc1ccc(C2NC(=S)NC3=C2CCCC3=C2SCCS2)cc1 (configuration not stated),-2,5,-6,20,18*,-5,>50
OCC1(Cc2cccc(Cl)c2)CCCN(Cc2ccc3cc(F)ccc3n2)C1 (configuration not stated),0,-3,1,-10,24*,-1,>50
COc1ccc(N2Cc3ccccc3/C2=N\C(=O)Nc2ccccc2)cc1,-2,7,-3,-14,17*,-2,>50
COCCn1c(=NC(=O)c2ccc(S(=O)(=O)N3CCc4ccccc4C3)cc2)sc2cc(S(N)(=O)=O)ccc21,-6,5,-20,7,1,-7,nt
O=[N+]([O-])c1cccc(CSC2=NCCN2S(=O)(=O)c2ccccc2)c1,nt,nt,nt,nt,-2,nt,nt
CC1(C)CC(=O)C=C(Nc2ccccc2O)C1,0,5,3,3,16*,0,>50
CCN1C(=S)SC(=O)C1=C1C=C(C)N(Cc2ccco2)C(C)=C1,47,7,1,-1,37*,7,11*
Cc1ccccc1-n1ncc2c1CC(C)(C)CC2NC(=O)CCCN1CCCC1=O (configuration not stated),nt,nt,nt,nt,-1,nt,nt
COCCn1c(SCC(=O)N2CCC(C)CC2)nc2c([nH]c3ccccc32)c1=O,nt,nt,nt,nt,1,nt,nt
Cn1c(CNC(=O)CNC(=O)Cc2ccc(Cl)cc2)cc(=O)n(C)c1=O,nt,nt,nt,nt,-1,nt,nt
CCOC(=O)c1c(NC(=O)CSc2nnc3c(n2)[nH]c2ccccc23)sc2c1CCN(C)C2,nt,2,-19,4,24*,nt,>50
C=CCn1c(SCC(=O)N(CCOC)c2c(N)n(CCCC)c(=O)[nH]c2=O)nnc1-c1ccc(Cl)cc1,nt,nt,nt,nt,7,nt,nt
CC(C)CNC(=O)C(=O)NCC1CCCN1S(=O)(=O)c1cccs1 (configuration not stated),nt,nt,nt,nt,2,nt,nt
COc1ccc(S(=O)(=O)C(C#N)c2nc3ccccc3nc2N2CCCC(C)C2)cc1 (configuration not stated),0,1,-4,10,13,6,nt
Cc1ccc(SC(CC(=O)c2ccc(F)cc2)C(=O)O)cc1 (configuration not stated),nt,nt,nt,nt,1,nt,nt
COc1cc2c(cc1OC)CN(Cc1ccccc1)CC2,nt,nt,nt,nt,18*,nt,>50
